In ChEMBL document CHEMBL3124806, “Imidazopyridine-fused [1,3]-diazepinones: synthesis and antiproliferative activity” (Eur J Med Chem, 2014):

Key:
Format in all cases: functional
[1] = system: T47D; assay: Cytotoxicity against human T47D cells assessed as cell growth at 10 uM after 48 hrs by SRB assay relative to untreated control; settings: read-out: Activity
Method in brief: (§1)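 NCI-60 single-dose screen. Compounds were added to the cultures at 10 μM and incubated for 48 h. The end point was sulforhodamine B protein staining read spectrophotometrically. Growth is reported as percent of untreated control cells.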

[2] = system: BT-549; assay: Cytotoxicity against human BT549 cells assessed as cell growth at 10 uM after 48 hrs by SRB assay relative to untreated control; settings: BT-549, 48 h, read-out: Activity
Method in brief: (§2)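 NCI-60 panel screen at a single concentration of 10 μM with 48 h incubation. Cell density measured by sulforhodamine B protein-binding dye and read spectrophotometrically. Growth expressed as percent of untreated control cells.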

[3] = Cytotoxicity against human Hs578T cells assessed as cell growth at 10 uM after 48 hrs by SRB assay relative to untreated control; settings: Hs-578T, read-out: Activity; method in brief: as §2
[4] = system: DU-145; assay: Cytotoxicity against human DU145 cells assessed as cell growth at 10 uM after 48 hrs by SRB assay relative to untreated control; settings: DU-145, 48 h, read-out: Activity; method in brief: as §2
[5] = system: PC-3; assay: Cytotoxicity against human PC3 cells assessed as cell growth at 10 uM after 48 hrs by SRB assay relative to untreated control; settings: PC-3, 48 h, read-out: Activity
Method in brief: (§3)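 NCI-60 one-dose screen: each agent added at 10 µM, cultures incubated 48 h. Endpoint by sulforhodamine B protein-binding dye read spectrophotometrically; growth expressed as percent of untreated control cells.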

[6] = system: RXF 393; assay: Cytotoxicity against human RXF393 cells assessed as cell growth at 10 uM after 48 hrs by SRB assay relative to untreated control; settings: RXF 393, 48 h, read-out: Activity; method in brief: as §3
[7] = system: A498; assay: Cytotoxicity against human A498 cells assessed as cell growth at 10 uM after 48 hrs by SRB assay relative to untreated control; settings: A498, 48 h, read-out: Activity; method in brief: as §2
[8] = system: 786-0; assay: Cytotoxicity against human […] cells assessed as cell growth at 10 uM after 48 hrs by SRB assay relative to untreated control; settings: 786-0, 48 h, read-out: Activity; method in brief: as §2
[9] = system: SK-OV-3; assay: Cytotoxicity against human SKOV3 cells assessed as cell growth at 10 uM after 48 hrs by SRB assay relative to untreated control; settings: SK-OV-3, 48 h, read-out: Activity; method in brief: as §1
[10] = Cytotoxicity against human NCI-ADR-RES cells assessed as cell growth at 10 uM after 48 hrs by SRB assay relative to untreated control; settings: read-out: Activity; method in brief: as §3
[11] = Cytotoxicity against human OVCAR4 cells assessed as cell growth at 10 uM after 48 hrs by SRB assay relative to untreated control; settings: OVCAR-4, 48 h, read-out: Activity; method in brief: as §3
[12] = system: OVCAR-3; assay: Cytotoxicity against human OVCAR3 cells assessed as cell growth at 10 uM after 48 hrs by SRB assay relative to untreated control; settings: OVCAR-3, 48 h, read-out: Activity; method in brief: as §3
[13] = system: UACC-62; assay: Cytotoxicity against human UACC62 cells assessed as cell growth at 10 uM after 48 hrs by SRB assay relative to untreated control; settings: UACC-62, 48 h, read-out: Activity; method in brief: as §1
[14] = Cytotoxicity against human UACC257 cells assessed as cell growth at 10 uM after 48 hrs by SRB assay relative to untreated control; settings: UACC-257, 48 h, read-out: Activity; method in brief: as §1
[15] = system: Malme-3M; assay: Cytotoxicity against human MALME-3M cells assessed as cell growth at 10 uM after 48 hrs by SRB assay relative to untreated control; settings: read-out: Activity; method in brief: as §2
[16] = system: LOX IMVI; assay: Cytotoxicity against human LOXIMVI cells assessed as cell growth at 10 uM after 48 hrs by SRB assay relative to untreated control; settings: read-out: Activity; method in brief: as §2
[17] = system: U-251; assay: Cytotoxicity against human U251 cells assessed as cell growth at 10 uM after 48 hrs by SRB assay relative to untreated control; settings: U-251, 48 h, read-out: Activity; method in brief: as §1
[18] = system: SNB-75; assay: Cytotoxicity against human SNB75 cells assessed as cell growth at 10 uM after 48 hrs by SRB assay relative to untreated control; settings: SNB-75, 48 h, read-out: Activity; method in brief: as §1
[19] = system: SF-295; assay: Cytotoxicity against human SF295 cells assessed as cell growth at 10 uM after 48 hrs by SRB assay relative to untreated control; settings: SF-295, 48 h, read-out: Activity; method in brief: as §3
[20] = system: SF-268; assay: Cytotoxicity against human SF268 cells assessed as cell growth at 10 uM after 48 hrs by SRB assay relative to untreated control; settings: SF-268, 48 h, read-out: Activity; method in brief: as §3
[21] = system: SW-620; assay: Cytotoxicity against human SW620 cells assessed as cell growth at 10 uM after 48 hrs by SRB assay relative to untreated control; settings: SW-620, 48 h, read-out: Activity; method in brief: as §1
[22] = system: KM12; assay: Cytotoxicity against human KM12 cells assessed as cell growth at 10 uM after 48 hrs by SRB assay relative to untreated control; settings: KM12, 48 h, read-out: Activity; method in brief: as §2
[23] = system: HCT-15; assay: Cytotoxicity against human HCT15 cells assessed as cell growth at 10 uM after 48 hrs by SRB assay relative to untreated control; settings: HCT-15, 48 h, read-out: Activity; method in brief: as §2
[24] = system: HCT-116; assay: Cytotoxicity against human HCT116 cells assessed as cell growth at 10 uM after 48 hrs by SRB assay relative to untreated control; settings: HCT-116, 48 h, read-out: Activity; method in brief: as §2
[25] = system: COLO 205; assay: Cytotoxicity against human COLO205 cells assessed as cell growth at 10 uM after 48 hrs by SRB assay relative to untreated control; settings: COLO 205, 48 h, read-out: Activity; method in brief: as §2
[26] = system: NCI-H322M; assay: Cytotoxicity against human NCI-H322M cells assessed as cell growth at 10 uM after 48 hrs by SRB assay relative to untreated control; settings: read-out: Activity; method in brief: as §3
[27] = system: NCI-H23; assay: Cytotoxicity against human NCI-H23 cells assessed as cell growth at 10 uM after 48 hrs by SRB assay relative to untreated control; settings: NCI-H23, 48 h, read-out: Activity; method in brief: as §3
[28] = system: HOP-92; assay: Cytotoxicity against human HOP92 cells assessed as cell growth at 10 uM after 48 hrs by SRB assay relative to untreated control; settings: HOP-92, 48 h, read-out: Activity; method in brief: as §2
[29] = system: HOP-62; assay: Cytotoxicity against human HOP62 cells assessed as cell growth at 10 uM after 48 hrs by SRB assay relative to untreated control; settings: HOP-62, 48 h, read-out: Activity; method in brief: as §2
[30] = system: SR; assay: Cytotoxicity against human SR cells assessed as cell growth at 10 uM after 48 hrs by SRB assay relative to untreated control; settings: read-out: Activity; method in brief: as §1
[31] = system: MOLT-4; assay: Cytotoxicity against human MOLT4 cells assessed as cell growth at 10 uM after 48 hrs by SRB assay relative to untreated control; settings: MOLT-4, 48 h, read-out: Activity; method in brief: as §3
[32] = system: K562; assay: Cytotoxicity against human K562 cells assessed as cell growth at 10 uM after 48 hrs by SRB assay relative to untreated control; settings: K562, 48 h, read-out: Activity; method in brief: as §2

SMILES	growth at 10 µM [1] [%]	growth at 10 µM [2] [%]	growth at 10 µM [3] [%]	growth at 10 µM [4] [%]	growth at 10 µM [5] [%]	growth at 10 µM [6] [%]	growth at 10 µM [7] [%]	growth at 10 µM [8] [%]	growth at 10 µM [9] [%]	growth at 10 µM [10] [%]	growth at 10 µM [11] [%]	growth at 10 µM [12] [%]	growth at 10 µM [13] [%]	growth at 10 µM [14] [%]	growth at 10 µM [15] [%]	growth at 10 µM [16] [%]	growth at 10 µM [17] [%]	growth at 10 µM [18] [%]	growth at 10 µM [19] [%]	growth at 10 µM [20] [%]	other results
C[C@@H]1NC(c2ccccc2)=Nc2nc3ccccn3c2C1=O	92.8	93.2	93.8	116	82.5	104	84.6	103	101	97.4	103	103	104	121	99.5	84.2	102	82.8	89	103	growth at 10 µM [21]: 93.5%; growth at 10 µM [22]: 98.9%; growth at 10 µM [23]: 104%; growth at 10 µM [24]: 98.4%; growth at 10 µM [25]: 109%; growth at 10 µM [26]: 102%; growth at 10 µM [27]: 91.9%; growth at 10 µM [28]: 75.5%; growth at 10 µM [29]: 102%; growth at 10 µM [30]: 106%; growth at 10 µM [31]: 98.2%; growth at 10 µM [32]: 108%
Cc1ccc(C2=Nc3nc4ccccn4c3C(=O)[C@@H]3CCCN23)cc1	89.8	94.2	94	97.4	81.9	85.2	68.5	98.1	106	94.9	98.2	96.7	101	98.8	102	87.4	99.1	90	96.7	88	growth at 10 µM [21]: 101%; growth at 10 µM [22]: 98.6%; growth at 10 µM [23]: 95.3%; growth at 10 µM [24]: 94%; growth at 10 µM [25]: 94.4%; growth at 10 µM [26]: 104%; growth at 10 µM [27]: 92%; growth at 10 µM [28]: 78.3%; growth at 10 µM [29]: 82.9%; growth at 10 µM [30]: 88.5%; growth at 10 µM [31]: 92.4%; growth at 10 µM [32]: 104%
Cc1ccccc1C1=Nc2nc3ccccn3c2C(=O)[C@H](Cc2ccccc2)N1	104	96.9	102	113	89.4	105	98.2	101	111	95.4	98.7	108	103	87.3	109	91.7	100	70.8	96.5	104	growth at 10 µM [21]: 103%; growth at 10 µM [22]: 108%; growth at 10 µM [23]: 100%; growth at 10 µM [24]: 86.9%; growth at 10 µM [25]: 107%; growth at 10 µM [26]: 106%; growth at 10 µM [27]: 95.3%; growth at 10 µM [28]: 90.5%; growth at 10 µM [29]: 93.4%; growth at 10 µM [30]: 122%; growth at 10 µM [31]: 111%; growth at 10 µM [32]: 113%
